Experimental data of several laboratories.
Target: Mitogen-activated protein kinase kinase kinase 3 (MAP3K3, Homo sapiens, UniProt Q99759)
Residues used in one study (Q99759 1-626): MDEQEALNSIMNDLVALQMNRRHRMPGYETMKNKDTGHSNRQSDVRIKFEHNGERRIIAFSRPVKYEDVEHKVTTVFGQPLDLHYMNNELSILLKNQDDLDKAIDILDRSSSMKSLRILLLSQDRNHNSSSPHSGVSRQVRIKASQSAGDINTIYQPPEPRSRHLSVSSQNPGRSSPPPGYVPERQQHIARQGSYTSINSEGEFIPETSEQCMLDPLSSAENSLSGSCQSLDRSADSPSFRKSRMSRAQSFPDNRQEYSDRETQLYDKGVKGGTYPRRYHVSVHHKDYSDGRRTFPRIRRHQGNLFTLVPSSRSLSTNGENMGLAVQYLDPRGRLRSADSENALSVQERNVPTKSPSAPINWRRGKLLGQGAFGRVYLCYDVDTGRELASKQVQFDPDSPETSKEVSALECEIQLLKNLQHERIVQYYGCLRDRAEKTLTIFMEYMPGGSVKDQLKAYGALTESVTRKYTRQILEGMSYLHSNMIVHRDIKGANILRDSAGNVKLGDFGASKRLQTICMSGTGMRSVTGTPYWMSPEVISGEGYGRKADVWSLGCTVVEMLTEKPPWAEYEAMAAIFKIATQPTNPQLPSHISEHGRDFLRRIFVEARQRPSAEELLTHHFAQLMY

Compound	observed	technique	tested at	remaining binding [%]
Nc1ncc2c(n1)-c1c([nH]c3ccc(C#CC4CC4)cc13)CCCC2	binding	competition with immobilised ligand	1 µM	89
CS(=O)(=O)NCC[C@H](NC(=O)c1cncc2c1cnn2-c1ccc(F)cc1)c1ccnc(S(C)(=O)=O)c1	cell-free assay	competition with immobilised ligand	1 µM	100
N[C@H]1CCN(c2nccc(-c3cnn4ncccc34)n2)C1	binding		1 µM	100
O=C(N1CCS(=O)(=O)CC1)N1C[C@H](c2ccc(OC(F)(F)F)cc2)C[C@H](c2nc(C3CC3)no2)C1	cell-free assay	competition with immobilised ligand	1 µM	100
COc1cnc(Nc2cccc(S(N)(=O)=O)c2)nc1N1CCN(c2ccccc2)CC1	binding	competition with immobilised ligand	1 µM	82
CCN1CCN(Cc2ccc(C(=O)Nc3ccc(C)c(Oc4ccc5c(c4)CC(=O)N5)c3)cc2C(F)(F)F)CC1	binding	competition with immobilised ligand	1 µM	100
COc1ccc2c(O[C@@H]3C[C@H]4C(=O)N[C@]5(C(=O)O)CC5/C=C\CCCCC[C@H](NC(=O)OC5CCCC5)C(=O)N4C3)cc(-c3csc(NC(=O)C(C)C)n3)nc2c1C (stereo partly shown)	cell-free assay	competition with immobilised ligand	1 µM	79
O=C(Nc1c[nH]nc1C(=O)NC1CCNCC1)c1cc(F)cc(F)c1	binding	competition with immobilised ligand	1 µM	89
O=C(NCCCN1CCOCC1)c1ccc(Nc2nccc(-c3cc4ccccc4s3)n2)cc1	binding	competition with immobilised ligand	1 µM	65
O=C(O)[C@H]1[C@H](Cn2nnc3ccccc3c2=O)CC[C@@H]1C(=O)c1ccc(OCCC2CCOCC2)cc1	cell-free assay	competition with immobilised ligand	1 µM	100
Cc1cnn2ncc(-c3ccnc(N(C)C)n3)c2c1	binding		1 µM	47
CC(=O)N1CCC(c2ccc(C(=O)NC(=N)N)cc2C(F)(F)F)CC1	cell-free assay	competition with immobilised ligand	1 µM	90
COc1ccnn2ncc(-c3ccnc(N(C)C)n3)c12	binding		1 µM	72
CC(=O)Nc1c(C(C)=O)c(=O)n(C)c2nc(-c3ccc(Cl)cc3Cl)c(-c3ccc(Cl)cc3)cc12	cell-free assay	competition with immobilised ligand	1 µM	100
C[C@H]1CCN(c2nccc(-c3cnn4ncccc34)n2)C1	binding		1 µM	59
O=C(c1ccc(Nc2ncc(Cl)c(-c3cc4ccccc4s3)n2)cc1)N1CCC(N2CCCC2)CC1	binding	competition with immobilised ligand	1 µM	34
CN(c1nccc(-c2cnn3ncccc23)n1)C1CC1	binding		1 µM	100
COc1ncc2cc3ccccc3nc2c1C#N	cell-free assay	competition with immobilised ligand	5 µM	95
CN(C)c1ncc(F)c(-c2cnn3ncccc23)n1	binding		1 µM	90
Cc1cnc(Nc2ccc(C(=O)N3CCC(N4CCCC4)CC3)cc2)nc1-c1cc2ccccc2s1	binding	competition with immobilised ligand	1 µM	19
CN(C)c1nccc(-c2cnc3ncccn23)n1	binding		1 µM	44
C=CC(=O)N1CCC(C(=O)NCC(=O)N2CCN(c3nc(-c4cnc(N)nc4C(F)F)nc(N4CCOCC4)n3)CC2)CC1	binding	competition with immobilised ligand	1 µM	99
